Assays:
[1] = biological target: T1, Mucosa-associated lymphoid tissue lymphoma translocation protein 1 (Homo sapiens, UniProt Q9UDY8); test: Inhibition of MALT1 in human Jurkat cell lysate preincubated for 2 hrs followed by addition of 25 uM Ac-LRSR-AMC substrate for 3 hrs by fluorescence based assay; type: cell-free
T1 sequence (Q9UDY8 whole entry): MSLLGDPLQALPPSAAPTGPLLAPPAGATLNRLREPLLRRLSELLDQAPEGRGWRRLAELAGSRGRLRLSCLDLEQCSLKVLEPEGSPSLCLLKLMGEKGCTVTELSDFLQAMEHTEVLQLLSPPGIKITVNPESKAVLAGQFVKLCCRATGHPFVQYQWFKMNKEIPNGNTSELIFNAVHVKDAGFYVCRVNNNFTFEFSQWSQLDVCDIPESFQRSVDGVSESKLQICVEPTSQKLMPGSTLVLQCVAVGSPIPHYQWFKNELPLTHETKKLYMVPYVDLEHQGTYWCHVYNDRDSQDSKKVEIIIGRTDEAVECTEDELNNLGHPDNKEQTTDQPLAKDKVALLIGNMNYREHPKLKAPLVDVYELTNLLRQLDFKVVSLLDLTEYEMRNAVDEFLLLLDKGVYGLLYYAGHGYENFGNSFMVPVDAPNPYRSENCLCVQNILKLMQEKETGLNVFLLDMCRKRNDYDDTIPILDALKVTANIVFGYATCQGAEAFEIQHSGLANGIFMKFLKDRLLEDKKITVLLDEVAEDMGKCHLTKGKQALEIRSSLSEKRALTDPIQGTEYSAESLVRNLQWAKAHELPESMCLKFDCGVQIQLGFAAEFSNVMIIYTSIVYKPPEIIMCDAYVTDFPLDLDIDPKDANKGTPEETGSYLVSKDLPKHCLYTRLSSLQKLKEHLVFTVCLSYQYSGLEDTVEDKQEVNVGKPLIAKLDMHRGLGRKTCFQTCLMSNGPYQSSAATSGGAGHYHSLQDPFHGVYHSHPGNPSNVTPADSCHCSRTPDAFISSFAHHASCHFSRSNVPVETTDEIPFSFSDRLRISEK
How it was run: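 MALT1 paracaspase activity in Jurkat cell lysate, read as fluorescence from AMC (7-amino-4-methylcoumarin) released when MALT1 cleaves the fluorogenic tetrapeptide Ac-LRSR-AMC. Inhibition is taken against an untreated control. IC50 is the mean of two independent experiments, each run in duplicate.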

[2] = Antiproliferative activity against human OCI-LY3 cells after 48 hrs by MTT assay; type: functional, cell-based; conditions: OCI-Ly3, 48 h
[3] = biological target: T1, Mucosa-associated lymphoid tissue lymphoma translocation protein 1; test: Inhibition of His-tagged human MALT1 (catalytic domain-339-719 aa) by fluorescence based assay using 25 uM Ac-LRSR-AMC as substrate
[4] = Antiproliferative activity against human MJ cells; type: functional, cell-based
[5] = Antiproliferative activity against human NK92 cells; type: functional, cell-based
[6] = biological target: T2, Mucosa-associated lymphoid tissue lymphoma translocation protein 1 (Homo sapiens) (UniProt Q9UDY8); test: Inhibition of MALT1 paracaspase activity in human OCI-LY3 cells assessed as decrease in cleaved CYLD level after 24 hrs by western blot analysis; type: cell-based
T2 sequence (whole entry): T1 sequence (Q9UDY8 whole entry)

A549 = test: Antiproliferative activity against human A549 cells; type: functional, cell-based
HuT78 = test: Antiproliferative activity against human HUT78 cells; type: functional, cell-based
[7] = Antiproliferative activity against human SupT1 cells; type: functional, cell-based; conditions: SUP-T1

IC50 [1] | IC50 [3] | Structure (SMILES) | IC50 [2] | also measured
3.1 µM | – | O=C(CNC1=CC(=O)C(=O)c2ccccc21)NCCc1ccccc1 | – | –
– | 9200 nM | COc1ccc2c(c1)C1=C(CCC(C)(C)O1)C(=O)C2=O | 17 µM | –
4.1 µM | – | O=C1C=C(NCC(=O)N2CCCC2)c2ccccc2C1=O | – | –
5.4 µM | – | O=C1C=C(NC2CCN(Cc3ccccc3)CC2)c2ccccc2C1=O | – | –
1.5 µM | – | O=C1C=C(NC2CCN(Cc3ccccc3)C2)c2ccccc2C1=O (stereo not drawn) | > 10 µM | –
21.9 µM | – | O=C1C=C(NCCN2CCOCC2)c2ccccc2C1=O | – | –
2.5 µM | – | CN(C)C1=CC(=O)C(=O)c2ccccc21 | > 10 µM | –
– | 600 nM | COc1ccc2c(c1)C(=O)C(=O)C1=C2OC(C)(C)CC1 | 3.1 µM | –
7.8 µM | – | COCCNC1=CC(=O)C(=O)c2ccccc21 | > 10 µM | –
– | 1600 nM | CC1(C)CCC2=C(O1)c1ccc(C#N)cc1C(=O)C2=O | 1.5 µM | IC50 [4]: 16.7 µM; IC50 [5]: 17 µM; inhibition [6]: Dose-dependent effect; IC50 (A549): 5.7 µM; IC50 (HuT78): 12.3 µM; IC50 [7]: 5.6 µM
14.4 µM | – | O=C1C=C(NCCCN2CCCC2=O)c2ccccc2C1=O | – | –
– | 2300 nM | COc1cc2c(cc1OC)C1=C(CCC(C)(C)O1)C(=O)C2=O | 8.5 µM | –
– | 3300 nM | COCCOc1nc(-c2ccc(Cl)c(Cl)c2)n(-c2ccc(NC(=O)CCl)cc2)n1 | 2.6 µM | –
– | 9300 nM | CC1(C)CCC2=C(O1)c1cc(O)ccc1C(=O)C2=O | – | –
11.9 µM | – | O=C1C=C(NCCCN2CCCC2)c2ccccc2C1=O | – | –
3 µM | – | CNC(=O)CNC1=CC(=O)C(=O)c2ccccc21 | 9.4 µM | –
– | 9200 nM | CC1(C)CCC2=C(O1)c1ccc(Br)cc1C(=O)C2=O | 4.1 µM | –
– | 1500 nM | CC1(C)CCC2=C(O1)c1ccc(F)cc1C(=O)C2=O | 3.3 µM | inhibition [6]: Dose-dependent effect
– | 400 nM | CC1(C)CCC2=C(O1)c1ccc([N+](=O)[O-])cc1C(=O)C2=O | 4.6 µM | –
1.6 µM | – | CN(C)CCNC1=CC(=O)C(=O)c2ccccc21 | – | –
14.9 µM | – | CC(C)(C)OC(=O)NCCNC1=CC(=O)C(=O)c2ccccc21 | – | –
20.4 µM | – | CC(C)NC1=CC(=O)C(=O)c2ccccc21 | – | –

Structure (SMILES) | IC50 [1] | IC50 [3] | IC50 [2] | also measured
CC(C)=CCC1=C(O)C(=O)c2cc(Br)ccc2C1=O | > 10 µM | – | – | –
CC(C)=CCC1=C(O)C(=O)c2cc(F)ccc2C1=O | > 10 µM | – | – | –
CC1(C)CCC2=C(O1)c1ccccc1C(=O)C2=O [LAPACHONE] | 1.9 µM | 1200 nM | 4 µM | –
COc1cc2c(cc1OC)C(=O)C1=C(CCC(C)(C)O1)C2=O | > 10 µM | – | – | –
O=C1C=C(NCCc2ccccc2)c2ccccc2C1=O | > 100 µM | – | – | –
